The record followed here is ChEMBL document CHEMBL1122758, “Studies of the mode of action of antitumor triazenes and triazines. 6. 1-Aryl-3-(hydroxymethyl)-3-methyltriazenes: synthesis, chemistry, and antitumor properties” (J Med Chem, 1984).

For data set [1], the system named is Mus musculus. Briefly: Compound was evaluated in vivo for antitumor activity against TLX5S Lymphoma implanted mice and percentage increase in life span (%ILS(T/C)) was reported at a optimal dose of 20 mg/Kg. The class given is functional.
A short description of data set [2]: In vitro biological stability and half-life was measured in Earl's buffer at a pH 7.4 of at 37 degree Centigrade. It counts as physicochemical. An outline of the steps: (§1)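 Decomposition was tracked by UV spectroscopy as the fall in absorbance over time at the compound's λmax. Half-life came from the slope of a log plot of extent of decomposition against time, assuming first-order kinetics. Line 4 used Earl's buffer (NaCl, NaHCO3, glucose, KCl, NaH2PO4, HCl to pH 7.4). Lines 5-11 used Sorensen's phosphate buffer, with KH2PO4 and Na2HPO4 mixed to the stated pH.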

Data set [3] in a line: In vitro biological stability and half-life was measured in phosphate buffer at a pH of 7.4 at 37 degree Centigrade. It counts as physicochemical. The conditions noted are these: pH 7.4. The gist of the method:
as §1

The nature of data set [4]: In vitro biological stability and half-life was measured in phosphate buffer at a pH 7.5 of at 25 degree Centigrade. It counts as physicochemical. An outline of the steps: as §1
The test system of data set [5] is Mus musculus. Description: Compound was evaluated in vivo for antitumor activity against TLX5R Lymphoma implanted mice and percentage increase in life span (%ILS(T/C)) was reported at a optimal dose of 5 mg/Kg five times daily.
A short description of data set [6]: In vitro biological stability and half-life was measured in phosphate buffer at a pH of 7.5 at 25 degree Centigrade. The class given is physicochemical. The conditions noted are these: pH 7.5. An outline of the steps:
as §1

Data set [7] deals with Mus musculus. Description: Compound was evaluated in vivo for antitumor activity against TLX5R Lymphoma implanted mice and percentage increase in life span (%ILS(T/C)) was reported at a optimal dose of 20 mg/Kg five times daily. The class given is functional.
A short description of data set [8]: In vitro biological stability and half-life was measured by HPLC in Earl's buffer at a pH of 7.4 at 37 degree Centigrade. The class given is physicochemical. As to conditions: pH 7.4. An outline of the steps: (§2)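 Triazene incubated at 100 µg mL-1 in closed containers at 37 °C in pH 7.4 buffer: Earl's (NaCl, NaHCO3, glucose, KCl, NaH2PO4, HCl-adjusted) for line 1; 0.01 M Tris, HCl-adjusted, for line 2; Sorensen's KH2PO4/Na2HPO4 phosphate for line 3. Remaining triazene was followed by HPLC with 30% aqueous acetonitrile plus 0.1% diethylamine at 2 mL/min, and UV detection at the compound's λmax.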

The nature of data set [9]: In vitro biological stability and half-life was measured by HPLC in phosphate buffer at a pH of 7.4 at 37 degree Centigrade. The conditions noted are these: pH 7.4. It counts as physicochemical. The gist of the method:
as §2

A short description of data set [10]: In vitro biological stability and half-life was measured by HPLC in TRIS buffer at a pH of 7.4 at 37 degree Centigrade. It counts as physicochemical. The conditions noted are these: pH 7.4. An outline of the steps: as §2
A short description of data set [11]: In vitro biological stability and half-life was measured in phosphate buffer at a pH of 5.2 at 37 degree Centigrade. As to conditions: pH 5.2. It counts as physicochemical. An outline of the steps:
as §1

Data set [12] can be described thus: In vitro biological stability and half-life was measured in phosphate buffer at a pH of 3.5 at 37 degree Centigrade. It counts as physicochemical. The conditions noted are these: pH 3.5. The gist of the method:
as §1

The nature of data set [13]: In vitro biological stability and half-life was measured in phosphate buffer at a pH of 2.5 at 37 degree Centigrade. The class given is physicochemical. The conditions noted are these: pH 2.5. An outline of the steps: as §1
Data set [14] is described as follows: In vitro biological stability and half-life was measured in phosphate buffer at a pH of 4.5 at 37 degree Centigrade. The class given is physicochemical. As to conditions: pH 4.5. The gist of the method:
as §1

Turning to `CN(CO)/N=N/c1ccc(C(N)=O)cc1`, the “ILS (T/C)” value in the data set with Mus musculus [1] worked out at 62%.

As to `CCN=NNc1ccc(C#N)cc1`, the half-life – broadly, how long it takes for the measured level to halve – in [2] came out at 18.3 min.

With `CC(=O)c1ccc(/N=N/N(C)CO)cc1`, the “ILS (T/C)” value in the data set with Mus musculus [1] is reported as 72%. For the same compound, the half-life in data set [3] turned out to be 14.5 min.

Take `CCN(CO)/N=N/c1ccc(C#N)cc1`: the “ILS (T/C)” value with Mus musculus [1] worked out at 0%.

For the compound `CN(CO)/N=N/c1ccc(C#N)cc1`, the “ILS (T/C)” value in the data set on Mus musculus [1] is on record as 54%.

In the case of `CCN=NNc1ccc(C(=O)OC)cc1`, the half-life in data set [4] is 9 min.

As to `COC(=O)c1ccc(/N=N/N(C)CO)cc1`, the “ILS (T/C)” value in the data set on Mus musculus [1] came to 120%; in the data set on Mus musculus [5], 0%. Further, the half-life in data set [3] worked out at 12.6 min; in data set [6], 22 min.

As for `C/N=N/Nc1ccccc1`, in [3], the half-life was found to be 3.5 min.

With `CN/N=N/c1ccc(C(=O)OC)cc1`, the results for the “ILS (T/C)” value in the data set on Mus musculus [1] and in the data set on Mus musculus [7] were 87% and 4%, respectively. The half-life in data set [3] was 12.1 min; in data set [6] it was 35 min.

With `CN=NNc1ccc(C(C)=O)cc1`, the half-life is 13.8 min in data set [3], 66.6 min in data set [8], 15.1 min in data set [9] and 36.2 min in [10].

As for `CCN(CO)N=Nc1ccc(C(=O)OC)cc1`, the half-life in [4] worked out at 7 min.

`CN=NNc1ccc(C#N)cc1` gave a half-life in data set [2] of 99 min.

Take `COC(=O)c1ccc(/N=N/N(C)C)cc1`: the “ILS (T/C)” value stood at 58% with Mus musculus [1] and 0% in the data set on Mus musculus [7]. Also, the half-life in data set [6] was over 1440 min.

With `CCN=NNc1ccc(C(C)=O)cc1`, the half-life in data set [8] turned out to be 15.1 min.

Turning to `COC(=O)c1ccc(/N=N/N(C)COC(=O)c2ccccc2)cc1`, in the data set on Mus musculus [1], the “ILS (T/C)” value is given as 31%. The half-life in data set [6] came out at 26.5 min.

Consider `CC(=O)c1ccc(/N=N/N(C)C)cc1`, for which the “ILS (T/C)” value with Mus musculus [1] came out at 65%; with Mus musculus [7] it was 0%. For the same compound, the half-life in [3] is over 1440 min; in data set [11] it was over 1440 min; in data set [12] it was 11.8 min; in data set [13], 1.23 min; in data set [14], 108 min.
